Source: ChEMBL document CHEMBL1154374, “Lipophilic 2,5-disubstituted pyrroles from the marine sponge Mycale sp. inhibit mitochondrial respiration and HIF-1 activation” (J Nat Prod, 2009)
Activity calls are given as the source filed them. No cut-off for these calls is given here.

What was measured:
[1] = target: T1, Hypoxia inducible factors; HIF-1-alpha, HIF-2-alpha (Homo sapiens, UniProt Q16665+Q99814); assay: Inhibition of hypoxia-induced HIF1 activation in human T47D cells at 30 uM by pTK-HRE3-luciferase reporter gene assay; assay type: cell-based
In short: (§1)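 T47D HIF-1 luciferase reporter under hypoxia (1% O2). Compounds supplied as 4 mM isopropanol stocks, final solvent under 0.75%. % inhibition = (1 − treated/induced light output) × 100. Concentration-response, one experiment in triplicate, mean ± SD.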

[2] = target: T1, Hypoxia inducible factors; HIF-1-alpha, HIF-2-alpha; assay: Inhibition of hypoxia-induced HIF1 activation in human T47D cells by pTK-HRE3-luciferase reporter gene assay; assay type: cell-based; in short: as §1
[3] = target: T1, Hypoxia inducible factors; HIF-1-alpha, HIF-2-alpha; assay: Inhibition of 1,10-phenanthroline-induced HIF1 activation in human T47D cells at 10 uM by pTK-HRE3-luciferase reporter gene assay; assay type: cell-based
In short: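 T47D HIF-1 luciferase reporter; activation induced with 1,10-phenanthroline (10 μM). Compounds supplied as 4 mM isopropanol stocks, final solvent under 0.75%. % inhibition = (1 − treated/induced light output) × 100. Concentration-response, one experiment in triplicate, mean ± SD.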

T47D [4] = assay: Inhibition of hypoxia-induced increase in VEGF production in human T47D cells at 30 uM after 16 hrs by ELISA; assay type: functional
In short: (§2)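 T47D cells held at 1% O2 for 16 h with compound at 10 or 30 μM. Secreted VEGF in conditioned medium measured by ELISA and normalized to total cell-lysate protein (micro BCA). One experiment in triplicate, mean ± SD. Compared with one-way ANOVA and Bonferroni post hoc.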

[5] = (§3) Inhibition of electron transport protein complex 1 in human T47D cells assessed as decrease in oxygen consumption by mitochondrial respiration assay; assay type: cell-based
In short: (§4)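 Oxygen consumption of intact T47D cells measured by an adapted isolated-mitochondria respiration method. Compounds tested at 1, 3, 10 and 30 μM. Three independent experiments, mean ± SD. One-way ANOVA with Bonferroni post hoc, p < 0.05.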

T47D [6] = assay: as §3; assay type: cell-based; in short: as §4
T47D [7] = assay: Inhibition of electron transport protein complex 1 in human T47D cells assessed as decrease in oxygen consumption at 10 uM by mitochondrial respiration assay; assay type: cell-based
In short: (§5)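 Digitonin-permeabilized T47D cells, O2 consumption. Malate/pyruvate starts complex I respiration. Rotenone, then succinate (complex II substrate), then antimycin A, then TMPD/ascorbate (complex IV substrates) added sequentially. Rotenone and antimycin A from ethanol stocks, final 1 μM.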

T47D [8] = assay: Inhibition of electron transport protein complex 2 in human T47D cells assessed as decrease in oxygen consumption at 10 uM in presence of succinate by mitochondrial respiration assay; assay type: cell-based; in short: as §5
T47D [9] = assay: Inhibition of electron transport protein complex 3 in human T47D cells assessed as decrease in oxygen consumption at 10 uM in presence of succinate by mitochondrial respiration assay; assay type: cell-based; in short: as §5
T47D [10] = assay: Inhibition of electron transport protein complex 4 in human T47D cells assessed as decrease in oxygen consumption at 10 uM in presence of succinate by mitochondrial respiration assay; assay type: cell-based; in short: as §5
T47D [11] = assay: Inhibition of hypoxia-induced increase in VEGF production in human T47D cells at 10 uM after 16 hrs by ELISA; assay type: functional, cell-based; in short: as §2

SMILES | inhibition [1] [%] | IC50 [2] [µM] | further results
CC/C=C\C/C=C\C/C=C\CCCCCCCc1ccc(C=O)[nH]1 | < 50 |  | 
CC(C)CCCCCCCCC/C=C\CCc1ccc(C=O)[nH]1 [MYCALAZAL 16] |  | 20 | 
CC/C=C\C/C=C\C/C=C\CCCCCCCCCCCc1ccc(C=O)[nH]1 [MYCALAZAL 3] |  | 20 | 
CC/C=C\C/C=C\C/C=C\CCCCCCCCCc1ccc(C=O)[nH]1 [MYCALAZAL 20] |  | 20 | 
CCCCCC/C=C\CCCCCCCCCc1ccc(C=O)[nH]1 | < 50 |  | 
CCCCCCCCCCCCCCCc1ccc(C=O)[nH]1 | < 50 |  | 
CC(C)CCCCC/C=C\CCCCCCc1ccc(C=O)[nH]1 [MYCALAZAL 17] |  | 20 | 
CC(C)CCCCCCCCCCCCc1ccc(C=O)[nH]1 |  | 20 | 
CCCCCCCCCCCCCCc1ccc(C=O)[nH]1 [MYCALAZAL 14] |  | 20 | 
CCCCCCCCCCCCCCCCc1ccc(C=O)[nH]1 | < 50 |  | 
CC(C)CCCCCCCCCCCCCc1ccc(C=O)[nH]1 | < 50 |  | 

Now from value to molecule, other results behind:

inhibition [1] [%] | IC50 [2] [µM] | SMILES | further results
< 50 |  | N#CCCCCCCCCCCCCC/C=C\CCCCCCc1ccc(C=O)[nH]1 | 
< 50 |  | N#CCCCCCC/C=C\CCCCCCCCCCCCCc1ccc(C=O)[nH]1 | 
< 50 |  | N#CCCCCCCCCCCCCCCCC/C=C\C/C=C\CCc1ccc(C=O)[nH]1 | 
 | 10 | N#CCCCC/C=C\C/C=C\CCCCCCCCCCCCCCc1ccc(C=O)[nH]1 [MYCALENITRILE 5] | inhibition [3]: inactive
 | 7.8 | N#CCCCC/C=C\C/C=C\CCCCCCCCCCc1ccc(C=O)[nH]1 [Mycalenitrile-6] | inhibition [3]: inactive; inhibition at 30 µM (T47D [4]): 50%; IC50 [5]: < 10 µM; Activity (T47D [6]): Dose-dependent effect; Activity (T47D [7]): Active; Activity (T47D [8]): inactive; Activity (T47D [9]): inactive; Activity (T47D [10]): inactive
 | 10 | N#CCCCCCCCCCCCCCCCCCc1ccc(C=O)[nH]1 [MYCALENITRILE 1] | inhibition [3]: inactive
< 50 |  | N#CCCCCCCCCCCCCCCCCCCc1ccc(C=O)[nH]1 | 
< 50 |  | N#CCCCCCCCCCCCCCCCCCCCCc1ccc(C=O)[nH]1 | IC50 [5]: > 30 µM
< 50 |  | N#CCCCCCC/C=C\CCCCCCCCCCCCCCCc1ccc(C=O)[nH]1 [MYCALENITRILE 10] | IC50 [5]: > 30 µM
 | 10 | N#CCCCCCC/C=C\CCCCCCCCCCCc1ccc(C=O)[nH]1 [MYCALENITRILE 8] | inhibition [3]: inactive
 | 8.6 | N#CCCCC/C=C\C/C=C\CCCCCCCCCCCCc1ccc(C=O)[nH]1 [MYCALENITRILE 7] | inhibition [3]: inactive; inhibition (T47D [4]): inactive; inhibition (T47D [11]): inactive; IC50 [5]: < 10 µM; Activity (T47D [6]): Dose-dependent effect; Activity (T47D [7]): Active; Activity (T47D [8]): inactive; Activity (T47D [9]): inactive; Activity (T47D [10]): inactive
 | 20 | CCC/C=C\C/C=C\CCCCCCCCCc1ccc(C=O)[nH]1 [MYCALAZAL 18] | 
 | 10 | N#CCCCCCCCCCCCCCCCc1ccc(C=O)[nH]1 [MYCALENITRILE 13] | inhibition [3]: inactive
< 50 |  | N#CCCCCCCCCCCCCCC/C=C\CCCCCCc1ccc(C=O)[nH]1 | 
< 50 |  | N#CCCCCCCCCCCCCCCCCCCCc1ccc(C=O)[nH]1 | 
